Assay results published in ChEMBL document CHEMBL4406880, “Design, synthesis, and bioactivity of dihydropyrimidine derivatives as kinesin spindle protein inhibitors” (Bioorg Med Chem, 2019).

Columns and labels:
Type in all cases: functional
K562 = assay: Growth inhibition of human K562 cells assessed as growth percentage at 10 uM incubated for 48 hrs by sulforhodamine B assay relative to control; conditions: K562, 48 h, read-out: Activity
How it was run: (§1)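 NCI-60 one-dose screen. Cells in RPMI 1640 with 5% FBS and 2 mM L-glutamine, seeded at 5,000–40,000 cells/well according to doubling time, and preincubated overnight at 37 °C, 5% CO2. A time-zero plate was TCA-fixed at drug addition. Compound from DMSO stock, final 10 µM, 48 h; DMSO vehicle controls. Fixation with TCA, 10% final (16% for suspension cells). SRB stain, Tris solubilization, A515. Result given as % growth versus untreated cells.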

U-251 = assay: Growth inhibition of human U251 cells assessed as growth percentage at 10 uM incubated for 48 hrs by sulforhodamine B assay relative to control; conditions: U-251, 48 h, read-out: Activity
How it was run: (§2)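 NCI-60 single-dose screen. Cells were grown in RPMI 1640 with 5% FBS and 2 mM L-glutamine and plated at 5,000–40,000 cells/well. After an overnight preincubation at 37 °C in 5% CO2, compound was added at a final 10 µM from a DMSO stock, with DMSO/PBS controls. After 48 h, cells were TCA-fixed and stained with 0.4% SRB, and absorbance was read at 515 nm. Growth is given as a percentage of untreated control.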

SK-MEL-2 = assay: Growth inhibition of human SK-MEL-2 cells assessed as growth percentage at 10 uM incubated for 48 hrs by sulforhodamine B assay relative to control; conditions: SK-MEL-2, 48 h, read-out: Activity; how it was run: as §2
SK-MEL-5 = assay: Growth inhibition of human SK-MEL-5 cells assessed as growth percentage at 10 uM incubated for 48 hrs by sulforhodamine B assay relative to control; conditions: SK-MEL-5, 48 h, read-out: Activity; how it was run: as §2
OVCAR-4 = assay: Growth inhibition of human OVCAR4 cells assessed as growth percentage at 10 uM incubated for 48 hrs by sulforhodamine B assay relative to control; conditions: OVCAR-4, 48 h, read-out: Activity; how it was run: as §1
UACC-62 = assay: Growth inhibition of human UACC62 cells assessed as growth percentage at 10 uM incubated for 48 hrs by sulforhodamine B assay relative to control; conditions: UACC-62, 48 h, read-out: Activity; how it was run: as §2
SN12C = assay: Growth inhibition of human SN12C cells assessed as growth percentage at 10 uM incubated for 48 hrs by sulforhodamine B assay relative to control; conditions: read-out: Activity; how it was run: as §2
EKVX = assay: Growth inhibition of human EKVX cells assessed as growth percentage at 10 uM incubated for 48 hrs by sulforhodamine B assay relative to control; conditions: read-out: Activity
How it was run: (§3)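 NCI-60 one-dose screen: cells in RPMI 1640 with 5% FBS and 2 mM L-glutamine, plated at 5,000–40,000 cells/well and preincubated 24 h at 37 °C, 5% CO2. Compound is added from a DMSO stock to a final 10 µM and incubated 48 h. Cells are TCA-fixed and stained with sulforhodamine B, read at 515 nm. Output is % growth versus untreated control, with a time-zero plate.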

SW-620 = assay: Growth inhibition of human SW620 cells assessed as growth percentage at 10 uM incubated for 48 hrs by sulforhodamine B assay relative to control; conditions: SW-620, 48 h, read-out: Activity; how it was run: as §2
KM12 = assay: Growth inhibition of human KM12 cells assessed as growth percentage at 10 uM incubated for 48 hrs by sulforhodamine B assay relative to control; conditions: KM12, 48 h, read-out: Activity; how it was run: as §1
SK-OV-3 = assay: Growth inhibition of human SKOV3 cells assessed as growth percentage at 10 uM incubated for 48 hrs by sulforhodamine B assay relative to control; conditions: SK-OV-3, 48 h, read-out: Activity; how it was run: as §2
NCI-H322M = assay: Growth inhibition of human NCI-H322M cells assessed as growth percentage at 10 uM incubated for 48 hrs by sulforhodamine B assay relative to control; conditions: read-out: Activity; how it was run: as §1
SF-268 = assay: Growth inhibition of human SF268 cells assessed as growth percentage at 10 uM incubated for 48 hrs by sulforhodamine B assay relative to control; conditions: SF-268, 48 h, read-out: Activity; how it was run: as §2
ACHN = assay: Growth inhibition of human ACHN cells assessed as growth percentage at 10 uM incubated for 48 hrs by sulforhodamine B assay relative to control; conditions: read-out: Activity; how it was run: as §3
SF-295 = assay: Growth inhibition of human SF295 cells assessed as growth percentage at 10 uM incubated for 48 hrs by sulforhodamine B assay relative to control; conditions: SF-295, 48 h, read-out: Activity; how it was run: as §2
M14 = assay: Growth inhibition of human M14 cells assessed as growth percentage at 10 uM incubated for 48 hrs by sulforhodamine B assay relative to control; conditions: M14, 48 h, read-out: Activity; how it was run: as §1
NCI-H522 = assay: Growth inhibition of human NCI-H522 cells assessed as growth percentage at 10 uM incubated for 48 hrs by sulforhodamine B assay relative to control; conditions: NCI-H522, 48 h, read-out: Activity; how it was run: as §1
HCT-116 = assay: Growth inhibition of human HCT116 cells assessed as growth percentage at 10 uM incubated for 48 hrs by sulforhodamine B assay relative to control; conditions: HCT-116, 48 h, read-out: Activity; how it was run: as §3
Malme-3M = assay: Growth inhibition of human MALME-3M cells assessed as growth percentage at 10 uM incubated for 48 hrs by sulforhodamine B assay relative to control; conditions: read-out: Activity; how it was run: as §1
A498 = assay: Growth inhibition of human A498 cells assessed as growth percentage at 10 uM incubated for 48 hrs by sulforhodamine B assay relative to control; conditions: A498, 48 h, read-out: Activity; how it was run: as §3
NCI-H226 = assay: Growth inhibition of human NCI-H226 cells assessed as growth percentage at 10 uM incubated for 48 hrs by sulforhodamine B assay relative to control; conditions: NCI-H226, 48 h, read-out: Activity; how it was run: as §1
PC-3 = assay: Growth inhibition of human PC3 cells assessed as growth percentage at 10 uM incubated for 48 hrs by sulforhodamine B assay relative to control; conditions: PC-3, 48 h, read-out: Activity; how it was run: as §2
NCI-H460 = assay: Growth inhibition of human NCI-H460 cells assessed as growth percentage at 10 uM incubated for 48 hrs by sulforhodamine B assay relative to control; conditions: NCI-H460, 48 h, read-out: Activity; how it was run: as §1
SNB-75 = assay: Growth inhibition of human SNB75 cells assessed as growth percentage at 10 uM incubated for 48 hrs by sulforhodamine B assay relative to control; conditions: SNB-75, 48 h, read-out: Activity; how it was run: as §2
LOX IMVI = assay: Growth inhibition of human LOXIMVI cells assessed as growth percentage at 10 uM incubated for 48 hrs by sulforhodamine B assay relative to control; conditions: read-out: Activity; how it was run: as §1
OVCAR-5 = assay: Growth inhibition of human OVCAR5 cells assessed as growth percentage at 10 uM incubated for 48 hrs by sulforhodamine B assay relative to control; conditions: OVCAR-5, 48 h, read-out: Activity; how it was run: as §2

Structure (SMILES)	growth at 10 µM (K562) [%]	growth at 10 µM (U-251) [%]	growth at 10 µM (SK-MEL-2) [%]	growth at 10 µM (SK-MEL-5) [%]	growth at 10 µM (OVCAR-4) [%]	growth at 10 µM (UACC-62) [%]	growth at 10 µM (SN12C) [%]	growth at 10 µM (EKVX) [%]	growth at 10 µM (SW-620) [%]	growth at 10 µM (KM12) [%]	growth at 10 µM (SK-OV-3) [%]	growth at 10 µM (NCI-H322M) [%]	growth at 10 µM (SF-268) [%]	growth at 10 µM (ACHN) [%]	growth at 10 µM (SF-295) [%]	growth at 10 µM (M14) [%]	growth at 10 µM (NCI-H522) [%]	growth at 10 µM (HCT-116) [%]	growth at 10 µM (Malme-3M) [%]	growth at 10 µM (A498) [%]	further results
CC(=O)N1C(=S)NC(C)=C(C(=O)OCc2ccccc2)C1c1ccc2c(c1)OCO2 (racemic)	55.4	58.2	88.6	91.2	99.3	75.3	54.5	96.8	65.3	71.1	79.2	101	73.8	95.5	96.4	54	75.7	41.4	91.6	92	growth at 10 µM (NCI-H226): 96.3%; growth at 10 µM (PC-3): 81.3%; growth at 10 µM (NCI-H460): 77.9%; growth at 10 µM (SNB-75): 80.4%; growth at 10 µM (LOX IMVI): 74.1%; growth at 10 µM (OVCAR-5): 107%
CC1(C)CC(=O)C2=C(C1)NC(=O)NC2c1ccc2c(c1)OCO2 (racemic)	108	103	104	100	102	107	105	107	109	108	112	105	98.8	109	112	102	93.9	101	100	124	growth at 10 µM (NCI-H226): 109%; growth at 10 µM (PC-3): 99.4%; growth at 10 µM (NCI-H460): 117%; growth at 10 µM (SNB-75): 97.5%; growth at 10 µM (LOX IMVI): 99.3%; growth at 10 µM (OVCAR-5): 108%
CC(=O)C1=C(C)Nc2nc3ccccc3n2C1c1ccc2c(c1)OCO2 (racemic)	82.9	95.7	130	102	102	94.4	101	110	104	96.4	106	98.1	105	110	103	105	73	98.9	105	112	growth at 10 µM (NCI-H226): 103%; growth at 10 µM (PC-3): 92.8%; growth at 10 µM (NCI-H460): 112%; growth at 10 µM (SNB-75): 88.2%; growth at 10 µM (LOX IMVI): 94.9%; growth at 10 µM (OVCAR-5): 113%
COCCOC(=O)C1=C(C)NC(=S)N(C(C)=O)C1c1ccc2c(c1)OCO2 (racemic)	94.3	94.8	108	104	87.6	98.2	96.7	94.1	100	95.9	97	101	98.4	102	98.5	96.1	91.6	103	88.6	85.3	growth at 10 µM (NCI-H226): 96.6%; growth at 10 µM (PC-3): 97.8%; growth at 10 µM (NCI-H460): 104%; growth at 10 µM (SNB-75): 83%; growth at 10 µM (LOX IMVI): 97.2%; growth at 10 µM (OVCAR-5): 102%
